Assay results from different studies.
Compare with care: the assays were run in different laboratories.
Target: Serine/threonine-protein kinase Nek4 (NEK4, Homo sapiens, UniProt P51957)

| SMILES | test | conditions | measurement | value |
| --- | --- | --- | --- | --- |
| O=C(Nc1cnn(-c2csc(C(=O)NC3COC3)c2)c1)Nc1c(F)cccc1Cl | enzyme activity, inhibitor | 5 µM | remaining activity | 90.8% |
| CC(C)(C)c1nc(-c2cccc(NS(=O)(=O)c3c(F)cccc3F)c2F)c(-c2ccnc(N)n2)s1 | enzyme activity, inhibitor, radiometric | 1 µM | remaining activity | 92% |
| CS(=O)(=O)N1CCCC(NC(=O)[C@H](CCC2CCCCC2)NC(=O)c2ccc(CNC(=O)c3cnc4ccccn34)cc2)C1 (some centres unmarked) | cell-free assay, competition with immobilised ligand | 0.1 µM | remaining binding | 100% |
| Cc1sc(C(=O)NC2COC2)cc1-n1cc(NC(=O)Nc2c(F)cccc2Cl)cn1 | enzyme activity, inhibitor | 10 µM | remaining activity | 75.5% |
| CC1=C(C#N)[C@@H](c2ccc3[nH]nc(C)c3c2)C(C#N)=C(c2ccc(Cl)cc2)N1 | cell-free assay, competition with immobilised ligand | 1 µM | remaining binding | 90.1% |
| COc1cc2ncnc(Nc3ccc(Oc4ccccc4)c(C)c3C)c2cc1OC | enzyme activity, inhibitor | 1 µM | inhibition | 2% |
| O=C(Nc1cnc(Oc2ccc(F)cc2)nc1)N1CCc2ncccc2[C@@H]1c1ccc(F)cc1 | cell-free assay, competition with immobilised ligand | 1 µM | remaining binding | 79% |
| CC(C)(O)[C@H]1CC[C@H](Nc2ccc3ncc(-c4cccc(C(F)(F)F)c4)n3n2)CC1 | enzyme activity, inhibitor | 1 µM | remaining activity | 84.3% |
| CN(C)C1CCN(CC#Cc2nn(C3CCCC3)c3nc(NCc4ccccc4)ncc23)C1 (centres unmarked) | enzyme activity, inhibitor, FRET | 1 µM | inhibition | 8% |
| CCC(=O)N[C@@H]1CC[C@H](C(=O)N(C)c2ccc(-c3nc4ccccc4o3)cc2)C1 | cell-free assay, competition with immobilised ligand | 1 µM | remaining binding | 95% |
| COc1cc2c(N3CCN(C(=O)Nc4ccc(OC(C)C)cc4)CC3)ncnc2cc1OCCCN1CCCCC1 | cell-free assay | 0.5 µM | remaining signal | 90.3% |
| CCCCNc1ncc2c(-c3ccc(F)cc3)nn(C[C@H]3CC[C@H](N)CC3)c2n1 | target engagement in cells, inhibitor, chemoproteomics | 20 mM | inhibition | -16.7% |
| CCCOc1ccc([C@H]2[C@H](C(=O)O)[C@@H](c3ccc4c(c3)OCO4)CN2CC(=O)Nc2c(CC)cccc2CC)cc1 | cell-free assay, competition with immobilised ligand | 1 µM | remaining binding | 71% |
| Cc1ccc(C(=O)Nc2ccc(CN3CCN(C)CC3)c(C(F)(F)F)c2)cc1C#Cc1cnc2cccnn12 | enzyme activity, inhibitor | 23.5 nM | remaining activity | 61% |
| Clc1ccc(Nc2nnc(Cc3ccncc3)c3ccccc23)cc1 | cell-free assay | 0.5 µM | remaining signal | 97.7% |
| COc1cc(Cl)c(C(=O)N[C@@H](CN[C@H]2CC[C@@H](N)CC2)Cc2ccc(C#N)cc2)cc1-c1ccc(CN[C@H](C)c2ccc(C)cc2)o1 | enzyme activity, inhibitor | 1 µM | remaining activity | 106% |
| Nc1ncnc2occ(-c3ccc(NC(=O)Nc4cc(C(F)(F)F)ccc4F)cc3)c12 | cell-free assay, inhibitor | 20 µM | remaining signal | 2.8% |
